PMC6911266 (Nature, 2019)
Positions count from the first letter of the chain named. Where two headings read alike, the source gives them in different places.

What was measured:
[1] = test system: P. falciparum 7G8^7G8+C350R parasite line; experiment: Parasite drug susceptibility assay; assay type: cell-based, Plasmodium falciparum; conditions: Plasmodium falciparum, 7G8, 72 h
In short: (§1)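 Asynchronous asexual blood-stage parasites were seeded at 0.3% parasitemia and 1% hematocrit into 2-fold, 10-point test compound dilutions. Incubation was 72 h at 37°C under 5% O2/5% CO2/90% N2. Final parasitemia was read by flow cytometry. IC50 came from nonlinear regression, 4 independent assays in duplicate, with two-tailed Mann-Whitney U tests.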

[2] = Uptake in control liposomes; assay type: biochemical; conditions: 100 nM [3H]-drug, liposomes without PfCRT
In short: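 Control liposomes lack PfCRT and are loaded with 100 mM KPi, pH 7.5, and 2 mM β-mercaptoethanol. They are diluted into 100 mM Tris/Mes, pH 5.5, with 100 nM [3H]-CQ (5.45 Ci/mmol) or [3H]-PPQ (15 Ci/mmol) for 1 min. Non-specific filter binding, measured as mock uptake without liposomes, is subtracted. Data come from 2 independent experiments, each with 4 technical replicates.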

[3] = test system: P. falciparum 7G8^7G8+C350R parasite line; experiment: [3H]-drug accumulation assay in cultured parasites; assay type: cell-based, Plasmodium falciparum; conditions: 60 min, trophozoites
In short: (§2)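 Sorbitol-synchronized early trophozoites (24–26 h) were magnet-purified and resuspended in bicarbonate-free RPMI 1640 (25 mM HEPES, 10 mM glucose, 0.2 mM hypoxanthine, pH 7.4), counted by hemocytometer. They were mixed with an equal volume of radiolabelled drug (10 nM [3H]-CQ before mixing) for 1 h at 37°C, spun through dibutyl phthalate, then scintillation counted. CAR was internal/external drug, corrected for uninfected erythrocytes, per 10^6 cells at 75 fl; 4–6 assays in duplicate.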

[4] = test system: P. falciparum WT (3D7) parasite line; experiment: [3H]-drug accumulation assay in cultured parasites; assay type: cell-based, Plasmodium falciparum; conditions: 60 min, trophozoites
In short: as §2

PfCRT 7G8 = biological target: T1, PfCRT 7G8 (Plasmodium falciparum, UniProt W7FI62); assay type: biochemical; conditions: for transport activity (in words): proteoliposomes
T1 sequence (W7FI62 1-424): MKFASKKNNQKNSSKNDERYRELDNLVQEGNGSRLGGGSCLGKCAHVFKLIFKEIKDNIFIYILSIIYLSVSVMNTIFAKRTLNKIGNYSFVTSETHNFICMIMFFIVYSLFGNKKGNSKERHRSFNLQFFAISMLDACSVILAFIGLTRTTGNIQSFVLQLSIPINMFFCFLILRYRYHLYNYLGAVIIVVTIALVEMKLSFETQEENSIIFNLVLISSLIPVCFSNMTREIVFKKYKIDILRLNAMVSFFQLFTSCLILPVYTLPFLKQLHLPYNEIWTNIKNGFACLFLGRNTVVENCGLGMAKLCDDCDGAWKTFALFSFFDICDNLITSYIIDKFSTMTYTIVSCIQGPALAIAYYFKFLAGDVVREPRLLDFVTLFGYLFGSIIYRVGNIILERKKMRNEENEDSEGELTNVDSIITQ

PfCRT Dd2 = biological target: T2, PfCRT Dd2 (Plasmodium falciparum, UniProt Q9N623, A220S/I356T/K76T/M74I/N326S/N75E/Q271E/R371I); experiment: Equilibrium dialysis binding, PfCRT variant in nanodiscs; conditions: for Bmax, binding at pH 5.5 / Bmax, binding at pH 7.5: equilibrium dialysis
T2 sequence (Q9N623 1-424 M74I/N75E/K76T/A220S/Q271E/N326S/I356T/R371I): T1 sequence (W7FI62 1-424) with S72C, M74I, N75E, Q271E, D326S, L356T, R371I

[5] = test system: P. falciparum 7G8^7G8 parasite line; experiment: [3H]-drug accumulation assay in cultured parasites; assay type: cell-based, Plasmodium falciparum; conditions: 60 min, trophozoites
In short: as §2

[6] = test system: P. falciparum 7G8^7G8+F145I parasite line; experiment: Parasite drug susceptibility assay; assay type: cell-based, Plasmodium falciparum; conditions: for IC50: Plasmodium falciparum, 7G8, 72 h
In short: as §1

PfCRT 7G8+C350R = biological target: T3, PfCRT 7G8+C350R (Plasmodium falciparum, UniProt W7FI62, C350R); experiment: Equilibrium dialysis binding, PfCRT variant in nanodiscs; conditions: for Bmax, binding at pH 5.5 / Bmax, binding at pH 7.5: equilibrium dialysis
T3 sequence (W7FI62 1-424 C350R): T1 sequence (W7FI62 1-424) with C350R

[7] = binding at pH 5.5, equilibrium dialysis, pH 5.5
[8] = binding at pH 7.5, equilibrium dialysis, pH 7.5

SMILES | IC50 [1] [nM] | 1-min uptake in control liposomes [2] [nmol/mg] | transport activity (in words) (PfCRT 7G8) | Kd (PfCRT Dd2; [7]) [nM] | Kd (PfCRT Dd2; [8]) [nM] | Bmax, binding at pH 5.5 (PfCRT Dd2; pH 5.5) [mol CQ/mol PfCRT] | Bmax, binding at pH 7.5 (PfCRT Dd2; pH 7.5) [mol CQ/mol PfCRT] | IC50 [6] [nM] | Kd (PfCRT 7G8+C350R; [7]) [nM] | Kd (PfCRT 7G8+C350R; [8]) [nM] | Bmax, binding at pH 5.5 (PfCRT 7G8+C350R; pH 5.5) [mol CQ/mol PfCRT] | Bmax, binding at pH 7.5 (PfCRT 7G8+C350R; pH 7.5) [mol CQ/mol PfCRT] | further results
CCN(CC)CCCC(C)Nc1ccnc2cc(Cl)ccc12 (stereo not shown) [CQ, chloroquine] | 6.9 ± 0.3 | 0.12 ± 0.02 | robust transport activity | 200 ± 40 | 310 ± 40 | 0.42 ± 0.04 | 0.38 ± 0.01 | 7.3 ± 0.4 | 130 ± 30 | 300 ± 60 | 0.37 ± 0.02 | 0.42 ± 0.03 | [3H]-CQ CAR (cellular accumulation ratio) ([3]; 5 nM [3H]-CQ): 406.4 ± 22.4; [3H]-CQ CAR (cellular accumulation ratio) ([4]; 5 nM [3H]-CQ): 876.7 ± 38.7; 1-min uptake, transport in proteoliposomes (PfCRT 7G8; 100 nM [3H]-drug, 1 min, inwardly-directed pH gradient): 3.14 ± 0.50 nmol/mg; catalytic turnover number (kcat) (PfCRT 7G8; from Vmax, assuming full activity of reconstituted PfCRT 7G8): ~ 0.2 s^−1; Vmax, transport in proteoliposomes (PfCRT 7G8; initial rates over 3 s, Michaelis-Menten fit): 92.2 ± 4.9 nmol/mg/min; time course of uptake (in words) (PfCRT 7G8; pH gradient 5.5–7.5 and membrane potential (valinomycin)): maximal within one minute; [3H]-CQ CAR (cellular accumulation ratio) ([5]; 5 nM [3H]-CQ): 14.5 ± 3.7
Clc1ccc2c(N3CCN(CCCN4CCN(c5ccnc6cc(Cl)ccc56)CC4)CC3)ccnc2c1 [PPQ, piperaquine] | 29.5 ± 1.6 | 0.09 ± 0.01 | Minimal | 80 ± 10 | 220 ± 30 | 0.39 ± 0.01 | 0.39 ± 0.02 | 28.7 ± 1 | 210 ± 30 | 250 ± 40 | 0.39 ± 0.02 | 0.41 ± 0.02 | [3H]-PPQ CAR (cellular accumulation ratio) ([3]; 20 nM [3H]-PPQ): 1207.4 ± 119.8; [3H]-PPQ CAR (cellular accumulation ratio) ([4]; 20 nM [3H]-PPQ): 2123.8 ± 72.2; transport activity (in words) (PfCRT 7G8; listed as [^3H]-PPQ): no detectable; [3H]-PPQ CAR (cellular accumulation ratio) ([5]; 20 nM [3H]-PPQ): 1943.9 ± 82.2; fold increase in IC90 compared to the isogenic 7G8 control line ([6]; 72 h growth inhibition): 188 fold; fold increase in Kd compared with 7G8 parental isoform (PfCRT 7G8+C350R; pH 5.5): ~ 2 fold
